Results gathered from unrelated publications.
Read-out: cell growth or viability

`FC(F)(F)c1ccc(-c2cc(COc3cc(C(F)(F)F)nc4ccccc34)on2)cc1` has an IC50 of over 100 µM (Z-138; MTS; 72 h).
`Cc1ccc(CN2C(=O)C(=Nc3cccc(C)c3)c3ccccc32)cc1` has an IC50 of 0.44 µM (B16; MTT; 48 h).
For `N#Cc1ccc(-c2cc(CNc3cccc4cccnc34)on2)cc1`, the IC50 was 10.8 µM (Z-138; MTS; 72 h).
For `O=C1Nc2ccccc2C1=Nc1cccc(Cl)c1`, the IC50 was over 100 µM (B16; MTT; 48 h).
For `O=C(CSc1nc2ccccc2s1)N/N=C/c1ccc(OCC(=O)Nc2ccc(Br)cc2)cc1`, the IC50 was over 100 µM (Z-138; MTS; 72 h).
`CONC(=O)c1cccc2c1cc(C)n2-c1nc2c(c(NCc3ccccc3)n1)CCCN2` gave an IC50 of 1.4 µM (BXPC-3; 72 h).
For `Cc1nc(Nc2ncc(C(=O)Nc3c(C)cccc3Cl)s2)cc(N2CC[C@H](O)C2)n1`, the IC50 was over 10 µM (Granta-519; ATP luminescence; 72 h).
For `Cc1ccc(CN2C(=O)C(=Nc3cccc(Cl)c3)c3ccccc32)cc1`, the IC50 was 1.49 µM (B16; MTT; 48 h).
For `CN1CCC(NC2CCc3[nH]c4c(C(N)=O)ccc(-c5ccccc5Cl)c4c3C2)CC1` (stereo not drawn), the IC50 was 0.0347 µM (BXPC-3; 96 h).
For `O=C(CSc1nc2ccccc2s1)N/N=C/c1ccc(OCC(=O)Nc2cccc([N+](=O)[O-])c2)cc1`, the IC50 was over 100 µM (Z-138; MTS; 72 h).
With `FC(F)(F)c1cc(OCc2cc(-c3ccccn3)no2)c2ccccc2n1` the IC50 was over 100 µM (Z-138; MTS; 72 h).
The IC50 of `O=C(CSc1nc2ccccc2s1)N/N=C/c1ccc(OCC(=O)Nc2cccc(Cl)c2)cc1` is reported as over 100 µM (Z-138; MTS; 72 h).
With `Cc1cc2c(C(=O)O)cccc2n1-c1nc2c(c(NCc3ccccc3)n1)CCCN2` the IC50 was 0.9 µM (ARP-1; 72 h).
`N/C(=N\O)c1ccc(-c2cc(CNc3cccc4cccnc34)on2)cc1` gave an IC50 of 2.1 µM (Z-138; MTS; 72 h).
With `O=c1[nH]cc(F)c(=O)[nH]1` the IC50 was 2.68 µM (DLD-1; MTT; 72 h).
The IC50 of `O=C1C(=Nc2ccccc2I)c2ccccc2N1Cc1cccc(Cl)c1` is reported as 5.86 µM (B16; MTT; 48 h).
With `Cc1cc2c(C(N)=O)cccc2n1-c1nc2c(c(NCc3ccccc3)n1)CCCN2` the IC50 was 1.3 µM (ARP-1; 72 h).
`COc1cc([C@@H]2c3cc4c(cc3[C@@H](O[C@@H]3O[C@@H]5CO[C@@H](C)O[C@H]5[C@H](O)[C@H]3O)[C@H]3COC(=O)[C@H]23)OCO4)cc(OC)c1O` has an IC50 of 0.03 µM (Z-138; MTS; 72 h).
`O=C1C(=Nc2ccc(Cl)cc2Br)c2ccccc2N1Cc1ccc([N+](=O)[O-])cc1` has an IC50 of 2.14 µM (B16; MTT; 48 h).
With `FC(F)(F)c1cc(OCc2cc(-c3ccc(Cl)cc3Cl)no2)c2ccccc2n1` the IC50 was over 100 µM (Z-138; MTS; 72 h).
`O=C1C(=Nc2ccccc2I)c2ccccc2N1Cc1ccc(Br)cc1` gave an IC50 of 15.2 µM (B16; MTT; 48 h).
